# In the library only some 2.2% were active in any assay of this set; here they are far more common.
# Calb biofilm kill: mixture kills Candida albicans biofilm cells. C. albicans biofilm persisters + clotrimazole, fluorescence viability; primary screen in compound mixtures of four per well. inhibition, % at 7.6 µM. 120,000 compounds, 0.02% hits;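 active means inhibition above 30.3% in the primary screen of four-compound pools, then above 30% when the compound was retested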;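 further: compounds exposed to preformed 24 h biofilms for 48 h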
#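 Incubation: 24 h biofilm formation, then 48 h compound exposure, 37 °C | Material: C. albicans biofilms | Buffer or medium: RPMI/MOPS medium, pH 7.0 | Measured by: 2-h Alamar Blue fluorescence, 535/590 nm excitation/emission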
# PERK inh: human PERK inhibition, primary cell-based screen; AID 1416; 220,000 compounds, 0.17% hits; CHO PERK-DD fusion, SEAP luminescence translation reporter; inhibition, % at 5.6 µM;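 active means inhibition above the mean inhibition of all tested compounds plus 3 SD, set separately per screening campaign, cut at about 2.9% in these data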;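 further: PERK kinase domain activated by AP20187 dimerizer at 100 nM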
# p97 ATPase inh: inhibitors of human p97 ATPase; P55072; recombinant p97 ATPase, Kinase-Glo ATP luminescence, 3 h; inhibition, % at 8 µM; 220,000 compounds, 0.42% hits; AID 1481; in the data active means inhibition above about 15%
# 14-3-3 Bad PPI: disrupts binding of bovine 14-3-3 zeta to phospho-Bad peptide; 220,000 compounds, 0.71% hits; inhibition, % at 21.7 µM; TR-FRET 14-3-3zeta/Dy647-pBad peptide displacement, 1 h;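 active means inhibition above about 70%, limit read from the data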
# eIF4E 4G PPI: inhibitors of eIF4E and eIF4G interaction in translation initiation; 220,000 compounds, 0.37% hits; P63073+Q04637; inhibition, % at 21.7 µM; TR-FRET eIF4E-eIF4GI(517-606) binding, 2 h;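 active means inhibition above about 30%, limit read from the data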
# Hck Nef HTS: blocks Nef-activated human Hck kinase; P08631; Recombinant Hck-YEEI plus Nef, Z-Lyte FRET kinase assay; inhibition, % at 20 µM; 220,000 compounds, 0.68% hits;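 active means Hck-Nef kinase inhibition above about 50%, limit read from the data; inactive means inhibition below that limit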
# p97 confirm: human p97 ATPase inhibition, confirmation | recombinant p97 ATPase, Kinase-Glo ATP luminescence | 760 compounds, 44% hits | shares compounds with p97 ATPase inh | inhibition, % at 8 µM | AID 1517;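 active means percent inhibition of p97 ATPase above a set limit, the primary screen's mean plus 3 SD, cut at about 15% in these data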
# Hck Nef conf: confirmation of Hck-Nef kinase inhibitors; shares compounds with Hck Nef HTS; calls only at 10 µM; AID 463188; Recombinant Hck-YEEI:Nef, Z-Lyte FRET kinase assay; 1,300 compounds, 28% hits;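 active means average inhibition of at least 50%, with Z-scores no higher than 3 in both the phospho-tyrosine peptide and fluorescence counterscreens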
# Hits are given with their value; - = inactive; . = no result shown; + = active, no number.
SMILES,Calb biofilm kill,PERK inh,p97 ATPase inh,14-3-3 Bad PPI,eIF4E 4G PPI,Hck Nef HTS,Hck Nef conf,others
S=c1[nH]nc(-c2ccco2)n1/N=C/c1c(Cl)cccc1Cl,-,-,-,-,-,61.0,-,
COC(=O)/C(C#N)=C1/C=Cc2ccccc2N1,-,-,-,-,-,-,.,
Cc1nn(CCC(N)=O)c2nc(-c3cccs3)cc(C(F)(F)F)c12,-,-,-,-,-,-,.,
CCCCNC(=O)CCC(=O)Nc1ccc2nc(N3CCC(C)CC3)cc(C)c2c1,-,-,-,-,-,-,.,
Cc1ccc(C(=O)NC(=C(Cl)Cl)S(=O)(=O)c2ccc(C)cc2)cc1,-,-,-,-,-,-,.,
CC(C)N(C(=O)COC(=O)[C@H](C)NC(N)=O)c1ccccc1,-,-,15.4,-,-,-,.,p97 confirm=-
CCn1c(-c2ccccc2)c(C(=O)CCl)c2ccccc21,-,-,32,-,-,-,.,p97 confirm=36
O=C(NCC1CCCO1)c1ccc(COc2ccccc2Br)cc1 (stereo not drawn),-,-,-,-,-,-,.,
CCOC(=O)c1cc(-c2ccccc2)sc1NC(=O)C(C)(C)C,.,-,-,-,-,-,.,
COc1cc(CN2CCC(C(=O)NC3CCCC3)CC2)cc(Br)c1O,.,-,-,-,-,-,.,
CCN(CC)c1nc2ccccc2nc1-n1nc(C)cc1C,.,-,-,-,-,103,-,
COC(=O)c1ccccc1NC(=O)c1sc(N)nc1C,.,-,14.9,-,-,-,.,p97 confirm=-
CCOc1ccccc1CN1CCN(Cc2ccon2)CC1CCO (stereo not drawn),-,-,-,-,-,-,.,
CCc1ccc(Nc2ncnc3nc[nH]c23)cc1,-,-,-,-,-,63.2,+,
COc1ccc(OC)c(/C=N/NC(=O)CC(=O)NCc2ccccc2)c1,-,-,-,-,-,56.5,-,
O=C(O)CNC(=O)CCCn1nnc2ccccc2c1=O,-,-,-,-,-,-,.,
CCC(C)n1c(NC(=O)c2ccccc2)c(C#N)c2nc3ccccc3nc21 (stereo not drawn),.,-,27.0,.,.,-,.,p97 confirm=-
COC(=O)[C@@H]1C[C@@]2(O)[C@@H](O)[C@@H](O)[C@@H](O)C[C@H]2N1Cc1cc(OC)cc(OC)c1,-,.,.,-,-,-,.,
Cn1c(=O)c(C(=O)COC(=O)c2cc(C3CC3)nc3ccccc23)c(N)n(Cc2ccccc2)c1=O,-,-,-,-,-,-,.,
NC(=O)CC(NC(=O)Cc1ccc(Br)cc1)c1ccc(NCCc2ccc(F)cc2)c([N+](=O)[O-])c1 (stereo not drawn),-,.,.,-,-,50.5,-,
CC(C)(C)c1ccc2c(c1)OC(C(=O)N/N=C/c1ccc([N+](=O)[O-])o1)CO2 (stereo not drawn),-,-,-,-,-,-,.,
Cc1ccccc1/C=N/Nc1ncnc2nc[nH]c12,-,-,-,-,-,74.8,+,
O=C(CCl)Nc1cn(-c2ccccc2)nc1-c1ccc(F)cc1,-,-,17,-,-,-,.,p97 confirm=26
Fc1ccc(/C=N/Nc2ncnc3nc[nH]c23)cc1F,-,-,-,-,-,67.5,+,
CN(CC(=O)NCCc1ccccc1)S(=O)(=O)c1cccs1,.,-,-,-,-,-,.,
SMILES,Calb biofilm kill,PERK inh,p97 ATPase inh,14-3-3 Bad PPI,eIF4E 4G PPI,Hck Nef HTS,Hck Nef conf,others
O=C(Nc1ccc(F)cc1)C1C(c2ccccc2)C1(Cl)Cl (stereo not drawn),-,-,41,-,-,-,.,p97 confirm=47
COc1cc(NC(=S)Nc2ccccn2)cc(OC)c1OC,-,-,-,-,-,80.6,+,
Cn1c(N/N=C2\CCCc3ccccc32)nc2c1c(=O)n(Cc1ccc(F)cc1)c(=O)n2C,-,-,-,96,-,56,-,
O=C(Cc1ccccc1)NNC(=O)c1ccccc1C(=O)O,-,-,-,-,-,-,.,
C(=N\Nc1ncnc2nc[nH]c12)/c1cccs1,-,-,-,-,-,81.6,+,
Cn1c(=O)[nH]c(=O)c2c1nc(N/N=C/C(Br)=C/c1ccccc1)n2CCO,-,-,-,-,-,59.6,+,
CCOC(=O)c1cnc2c(-c3ccc(F)cc3)cnn2c1C(F)(F)F,-,-,-,-,-,81.9,-,
CC(=O)N1c2c(cc(Br)cc2S(=O)(=O)N2CCN(c3ccccn3)CC2)CC1C (stereo not drawn),.,-,-,87.8,-,-,.,
Cc1csc(NC(=O)c2cncc(Br)c2)n1,-,-,-,-,-,-,.,
COc1ccc(/C=C2\SC(=N)N(c3ccc(F)cc3)C2=O)cc1OC,-,-,-,-,-,62.6,+,
COC(=O)c1ccc(Sc2ccc(C)cc2)c(N)c1,.,-,-,-,-,-,.,
COCc1n[nH]c(=S)n1-c1ccccc1,.,-,-,-,-,-,.,
O=C(NC(=C(Cl)Cl)S(=O)(=O)c1ccc(Cl)cc1)c1ccccc1,-,-,25,-,-,-,.,p97 confirm=27
CCOC(=O)c1[nH]c2ccc(Br)cc2c1NC(=O)CCN1CCCCC1,.,-,22,-,-,-,.,p97 confirm=-
CC1CCN(c2nc3c(c(=O)[nH]c(=O)n3C)n2CC(C)CSc2nnnn2-c2ccccc2)CC1 (stereo not drawn),-,-,-,-,-,-,.,
O=C1c2cccc3cccc(c23)C(=O)N1c1cccnc1,.,-,-,-,-,-,.,
COc1cc(NC(=O)c2cccs2)c(OC)cc1NC(=O)CCC(=O)Nc1ccc2ncccc2c1,-,-,-,-,-,65,-,
O=C1C=C(Nc2ccccc2O)c2ccccc2C1=O,.,-,-,-,-,-,.,
O=c1c(O)cccc2cc(O)c(O)c(O)c12,-,-,38.3,94.0,60.8,65.4,+,p97 confirm=45.0
CCN1C(=O)C(F)(CC)C(=O)c2ccccc21 (stereo not drawn),-,-,-,-,-,-,.,
Cc1ccc(C)n1Cc1ccc(C(=O)O)cc1,.,-,27.9,-,-,73.9,-,p97 confirm=-
COc1ccc(/C=C/c2ccccc2)cc1[C@H]1[C@H]2C=CC[C@@H](C)[C@@H]2C(=O)N1Cc1ccccc1,-,.,.,-,-,-,.,
Cc1ccc(NC(=O)COC(=O)/C=C/c2ccc(Br)o2)cc1S(=O)(=O)N(C)C,-,-,-,-,-,53,-,
CC(C)(C)SCCNC(=O)c1ccccc1,.,-,-,-,-,54.2,-,
C=CCn1c(-c2ccccc2)nc(=S)c2c1CCCC2,-,-,-,-,-,-,.,
Cc1c(O)c(CN2CCCC2)cc2c3c(c(=O)oc12)CCC3,.,-,-,-,-,-,.,
COc1c2c(c(C)c3c1C(=O)OC3)O[C@@]1(C)CC[C@@]3(O)C(C)(C)OC(=O)CC[C@]3(C)[C@H]1C2,-,.,.,-,-,-,.,
COC(Cc1n[nH]c(=S)n1-c1ccccc1)OC,.,-,-,75.6,-,-,.,

# Bioassay records (PubChem)
